Test results: ChEMBL document CHEMBL1132286, “Design, synthesis, and dopamine receptor modulating activity of spiro bicyclic peptidomimetics of L-prolyl-L-leucyl-glycinamide” (J Med Chem, 1999)
Where “and” joins values, the source holds several entries; their conditions need not be identical. Equal values may be shown once. Peptide text beside a SMILES is read from it.

Key:
[1] = target: T1, D(2) dopamine receptor (Homo sapiens, UniProt P14416); test: Percent of Dopamine receptor D2 in high affinity state for the compound in absence of Gpp(NH)p
Method in brief: (§1)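 D2 receptor binding: [3H]spiroperidol displaced by the agonist N-propylnorapomorphine, run without or with Gpp(NH)p (100 μM). The assay was done either with 100 nM test-compound pretreatment or untreated as its control. High- and low-affinity dissociation constants (KH, KL) and receptor fractions (RH, RL, RH/RL) are reported. Values are mean ± SEM of 3–4 separate experiments, each done in duplicate or triplicate.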

[2] = target: T1, D(2) dopamine receptor; test: Inhibitor constant of compound for high affinity component of [3H]spiroperidol/N-propylnorapomorphine binding to Dopamine receptor D2 in presence of Gpp(NH)p; method in brief: as §1
[3] = target: T1, D(2) dopamine receptor; test: Ratio of the high affinity state over low affinity state of dopamine D2 receptor in the absence of Gpp(NH)p.; method in brief: as §1
[4] = target: T1, D(2) dopamine receptor; test: Ratio of the high affinity state over low affinity state of dopamine D2 receptor in the presence of Gpp(NH)p.; method in brief: as §1
[5] = target: T1, D(2) dopamine receptor; test: Percent of Dopamine receptor D2 in low affinity state for the compound in absence of Gpp(NH)p (pretreatment with 100 nM of compound).; method in brief: as §1
[6] = target: T1, D(2) dopamine receptor; test: Percent of Dopamine receptor D2 in high affinity state for the compound in presence of Gpp(NH)p (pretreatment with 100 nM of compound).; method in brief: as §1
[7] = target: T1, D(2) dopamine receptor; test: Inhibitor constant of compound for low affinity component of [3H]spiroperidol/N-propylnorapomorphine binding to Dopamine receptor D2 in absence of Gpp(NH)p; method in brief: as §1
[8] = target: T1, D(2) dopamine receptor; test: Inhibitor constant of compound for high affinity component of [3H]spiroperidol/N-propylnorapomorphine binding to Dopamine receptor D2 in absence of Gpp(NH)p (pretreatment with 100 nM of compound); method in brief: as §1
[9] = target: T1, D(2) dopamine receptor; test: Inhibitor constant of compound for high affinity component of [3H]spiroperidol/N-propylnorapomorphine binding to Dopamine receptor D2 in presence of Gpp(NH)p (pretreatment with 100 nM of compound); method in brief: as §1
[10] = target: T1, D(2) dopamine receptor; test: Inhibitor constant of compound for low affinity component of [3H]spiroperidol/N-propylnorapomorphine binding to Dopamine receptor D2 in absence of Gpp(NH)p (pretreatment with 100 nM of compound); method in brief: as §1
[11] = target: T1, D(2) dopamine receptor; test: Percent of Dopamine receptor D2 in high affinity state for the compound in presence of Gpp(NH)p; method in brief: as §1
[12] = target: T1, D(2) dopamine receptor; test: Inhibitor constant of compound for high affinity component of [3H]spiroperidol/N-propylnorapomorphine binding to Dopamine receptor D2 in absence of Gpp(NH)p; method in brief: as §1
[13] = target: T1, D(2) dopamine receptor; test: Inhibitor constant of compound for low affinity component of [3H]spiroperidol/N-propylnorapomorphine binding to Dopamine receptor D2 in presence of Gpp(NH)p; method in brief: as §1
[14] = target: T1, D(2) dopamine receptor; test: Percent of Dopamine receptor D2 in low affinity state for the compound in presence of Gpp(NH)p (pretreatment with 100 nM of compound).; method in brief: as §1
[15] = target: T1, D(2) dopamine receptor; test: Percent of Dopamine receptor D2 in high affinity state for the compound in absence of Gpp(NH)p (pretreatment with 100 nM of compound).; method in brief: as §1
[16] = target: T1, D(2) dopamine receptor; test: Ratio of the high affinity state over low affinity state of dopamine D2 receptor in the absence of Gpp(NH)p. (pretreatment with 100 nM of compound).; method in brief: as §1
[17] = target: T1, D(2) dopamine receptor; test: Percent of Dopamine receptor D2 in low affinity state for the compound in presence of Gpp(NH)p; method in brief: as §1
[18] = target: T1, D(2) dopamine receptor; test: Ratio of the high affinity state over low affinity state of dopamine D2 receptor in the presence of Gpp(NH)p. (pretreatment with 100 nM of compound).; method in brief: as §1
[19] = target: T1, D(2) dopamine receptor; test: Percent of Dopamine receptor D2 in low affinity state for the compound in absence of Gpp(NH)p; method in brief: as §1
[20] = tested on: Rattus norvegicus; test: Percent increase in apomorphine induced rotational behavior in the 6-hydroxydopamine lesioned rat model of hemiparkinsonism by 0.001 mg/Kg of compound given intraperitoneally; assay type: functional
Method in brief: (§2)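 Rats with a unilateral 6-hydroxydopamine lesion of the substantia nigra received the test compound ip (0.00001–1 mg/kg) together with apomorphine (0.25 mg/kg, ip), n = 4. Contralateral rotations were counted over 10 min and expressed as percent change from the control rotational response, mean ± SEM.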

[21] = tested on: Rattus norvegicus; test: Percent increase in apomorphine induced rotational behavior in the 6-hydroxydopamine lesioned rat model of hemiparkinsonism by 0.01 mg/Kg of compound given intraperitoneally; assay type: functional; method in brief: as §2

T1 sequence (P14416 whole entry): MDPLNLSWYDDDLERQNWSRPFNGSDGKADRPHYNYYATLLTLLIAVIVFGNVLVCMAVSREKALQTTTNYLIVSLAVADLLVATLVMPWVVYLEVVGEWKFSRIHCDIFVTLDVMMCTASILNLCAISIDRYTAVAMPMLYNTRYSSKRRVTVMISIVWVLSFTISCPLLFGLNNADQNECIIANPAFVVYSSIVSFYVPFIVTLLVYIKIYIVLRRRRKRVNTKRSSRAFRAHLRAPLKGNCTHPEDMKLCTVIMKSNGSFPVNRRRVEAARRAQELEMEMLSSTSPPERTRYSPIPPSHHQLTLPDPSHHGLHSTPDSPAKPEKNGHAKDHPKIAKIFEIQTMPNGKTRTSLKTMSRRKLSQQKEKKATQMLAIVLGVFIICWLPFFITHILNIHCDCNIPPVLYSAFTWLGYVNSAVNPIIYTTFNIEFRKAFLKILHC

SMILES	RH [1] [%]	Ki [2] [nM]	RH/RL [3]	RH/RL [4]	RL [5] [%]	RH [6] [%]	Ki [7] [nM]	Ki [8] [nM]	Ki [9] [nM]	Ki [10] [nM]	RH [11] [%]	Ki [12] [nM]	Ki [13]	RL [14] [%]	RH [15] [%]	RH/RL [16]	RL [17] [%]	RH/RL [18]	RL [19] [%]	other results
CC(C)C[C@H](NC(=O)[C@@H]1CCCN1)C(=O)NCC(N)=O (H-Pro-Leu-Gly-NH2)	49	0.13	0.96	0.23	41	32	73.2	0.04	0.06	60.1	19	0.09	60 nM and 78 nM	72	61	1.48	82	0.44	51	–
NC(=O)[C@H]1CS[C@@H]2CC[C@]3(CCCN3C(=O)[C@@H]3CCCN3)C(=O)N12	53	0.196	1.13	0.2	32	55	190	0.05	0.09	188	17	0.067	260 nM and 211 nM	45	68	2.12	83	1.22	47	Activity [20]: 88%
NC(=O)C1CCS[C@@H]2C[C@]3(CCCN3C(=O)[C@@H]3CCCN3)C(=O)N12 (some centres undefined)	52	0.122	1.08	0.17	36	53	196	0.031	0.064	168	15	0.071	246 nM and 202 nM	47	64	1.77	85	1.12	48	Activity [21]: 95%
